The source of these data is ChEMBL document CHEMBL1132295, “Novel euglycemic and hypolipidemic agents. 4. Pyridyl- and quinolinyl-containing thiazolidinediones” (1999).

Test [1] has as its system Mus musculus. Nature of the test: Compound was administered at a dose of 3 mg/kg/day to evaluate the percentage reduction in plasma triglyceride (TG) after 14 days of treatment in db/db mice via oral gavage.
Test [2] deals with Mus musculus. Nature of the test: Compound was administered at a dose of 3 mg/kg/day to evaluate the percentage reduction in plasma glucose(PG) after 14 days of treatment in db/db mice via oral gavage.
The subject of test [3] is Mus musculus. Nature of the test: Compound was administered at a dose of 20 mg/kg/day to evaluate the percentage reduction in plasma glucose(PG) after 14 days of treatment in db/db mice via oral gavage.
The subject of test [4] is Mus musculus. The experiment in a line: Percentage reduction in plasma glucose after 6 days p.o. dosing at 30 mg/kg in db/db mice. Type of test: functional. To be noted: route oral. In outline: (§1)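 Male C57BL/KsJ-db/db mice, 8 weeks old, 4–6 per group, given compound orally once daily for 6 days; vehicle controls received 0.5% CMC (10 mL/kg); rosiglitazone 30 mg/kg as standard. On the last day, retro-orbital blood was taken 1 h post-dose. Plasma glucose and triglyceride were measured by kits. % reduction = [1 − (TT/OT)/(TC/OC)] × 100, using day-0 and control values; mean ± SE, ANOVA, P<0.05.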

The subject of test [5] is Mus musculus. Nature of the test: Compound was administered at a dose of 30 mg/kg/day to evaluate the percentage reduction in plasma triglyceride (TG) after 6 days of treatment in db/db mice via oral gavage. In kind it is functional. In outline: as §1
The subject of test [6] is Mus musculus. Nature of the test: Compound was administered at a dose of 20 mg/kg/day to evaluate the percentage reduction in plasma triglyceride (TG) after 14 days of treatment in db/db mice via oral gavage.
The test system of test [7] is Mus musculus. The experiment in a line: Compound was administered at a dose of 100 mg/kg/day to evaluate the percentage reduction in plasma glucose(PG) after 6 days of treatment in db/db mice via oral gavage. Type of test: functional. In outline: as §1
Test [8] relates to Mus musculus. The experiment in a line: Compound was administered at a dose of 100 mg/kg/day to evaluate the percentage reduction in plasma triglyceride (TG) after 6 days of treatment in db/db mice via oral gavage. In kind it is functional. The method in brief: as §1
For test [9], the system named is Mus musculus. Nature of the test: Compound was administered at a dose of 10 mg/kg/day to evaluate the percentage reduction in plasma triglyceride (TG) after 14 days of treatment in db/db mice via oral gavage.
Test [10] relates to Mus musculus. Nature of the test: Compound was administered at a dose of 30 mg/kg/day to evaluate the percentage reduction in plasma triglyceride (TG) after 14 days of treatment in ob/ob mice via oral gavage.
Test [11] deals with Mus musculus. Nature of the test: Compound was administered at a dose of 10 mg/kg/day to evaluate the percentage reduction in plasma triglyceride (TG) after 14 days of treatment in ob/ob mice via oral gavage.
The test system of test [12] is Mus musculus. The experiment in a line: Compound was administered at a dose of 30 mg/kg/day to evaluate the percentage reduction in plasma glucose(PG) after 14 days of treatment in ob/ob mice via oral gavage.
Test [13] relates to Mus musculus. The experiment in a line: Compound was administered at a dose of 10 mg/kg/day to evaluate the percentage reduction in plasma glucose(PG) after 14 days of treatment in db/db mice via oral gavage.
Test [14] deals with Mus musculus. Nature of the test: Compound was administered at a dose of 1 mg/kg/day to evaluate the percentage reduction in plasma glucose(PG) after 14 days of treatment in ob/ob mice via oral gavage.
Test [15] relates to Mus musculus. Nature of the test: Compound was administered at a dose of 1 mg/kg/day to evaluate the percentage reduction in plasma triglyceride (TG) after 14 days of treatment in ob/ob mice via oral gavage.
For test [16], the system named is Mus musculus. Nature of the test: Compound was administered at a dose of 3 mg/kg/day to evaluate the percentage reduction in plasma glucose(PG) after 14 days of treatment in ob/ob mice via oral gavage.
Test [17] has as its system Mus musculus. The experiment in a line: Compound was administered at a dose of 10 mg/kg/day to evaluate the percentage reduction in plasma glucose(PG) after 14 days of treatment in ob/ob mice via oral gavage.
Test [18] relates to Mus musculus. Nature of the test: Compound was administered at a dose of 3 mg/kg/day to evaluate the percentage reduction in plasma triglyceride (TG) after 14 days of treatment in ob/ob mice via oral gavage.
For test [19], the system named is Mus musculus. Nature of the test: Compound was administered at a dose of 100 mg/kg/day to evaluate the percentage reduction in plasma triglyceride (TG) after 6 days of treatment in db/db mice via oral gavage; Not significant. Type of test: functional, organism-based. In outline: as §1
Test [20] has as its system Mus musculus. Nature of the test: Compound was administered at a dose of 100 mg/kg/day to evaluate the percentage reduction in plasma glucose(PG) after 6 days of treatment in db/db mice via oral gavage; Not significant. Type of test: functional, organism-based. In outline:
as §1

In test [21] the test system is Mus musculus. The experiment in a line: Compound was administered at a dose of 30 mg/kg/day to evaluate the percentage reduction in plasma triglyceride (TG) after 6 days of treatment in db/db mice via oral gavage; Not significant. In kind it is functional, organism-based. The method in brief: as §1

Turning to `O=C(O)/C=C\C(=O)O.O=C1NC(=O)C(Cc2ccc(OC[C@@H]3CCCN3c3ccccn3)cc2)S1` (stereo partly drawn), the Reduction in the test on Mus musculus [1] is listed as 41.5%; with Mus musculus [2], 8.5%; with Mus musculus [3], 41.25%; with Mus musculus [4] it was 62.5%; in the test on Mus musculus [5], 44.75%; in the test with Mus musculus [6], 34.5%.
`O=C1NC(=O)/C(=C\c2ccc(OC[C@@H]3CCCN3c3ccccn3)cc2)S1`: the Reduction in the test with Mus musculus [7] came out at 57%; in the test with Mus musculus [8], 77.75%.
As to `O=C1[N-]C(=O)C(Cc2ccc(OC[C@@H]3CCCN3c3ccccn3)cc2)S1.[Na+]` (stereo partly drawn), the Reduction in the test with Mus musculus [4] came to 65.5%.
In the case of `CN(CCOc1ccc(CC2SC(=O)NC2=O)cc1)c1ccccn1` (stereo in doubt; form 2) [ROSIGLITAZONE], the Reduction in the test with Mus musculus [4] (30 mg/kg) came out at 35%; in the test on Mus musculus [5], 40.21%.
For `Cc1cc(N2CCC[C@H]2COc2ccc(CC3SC(=O)NC3=O)cc2)nc2ccccc12` (stereo partly drawn), the Reduction is reported as 40.5% in the test with Mus musculus [4] and 66.25% in the test on Mus musculus [5].
In the case of `Cl.O=C1NC(=O)/C(=C/c2ccc(OC[C@@H]3CCCN3c3ccccn3)cc2)S1`, the Reduction in the test with Mus musculus [9] came to 43.8%; in the test on Mus musculus [10], 53%; in the test on Mus musculus [11], 35%; in the test on Mus musculus [12] it was 37.2%; with Mus musculus [13], 61%; in the test on Mus musculus [14], 18.8%. Also, the Reduction amounted to 53.8% with Mus musculus [2]; 46.6% in the test with Mus musculus [15]; 50.2% in the test on Mus musculus [16]; 70.8% in the test with Mus musculus [4]; 31.7% in the test with Mus musculus [5]; 42.4% in the test with Mus musculus [17]. Also, in the test with Mus musculus [18], the Reduction worked out at 39.33%.
Regarding `O=C(O)/C=C\C(=O)O.O=C1NC(=O)/C(=C/c2ccc(OC[C@@H]3CCCN3c3ccccn3)cc2)S1`, the Reduction with Mus musculus [9] was determined as 78.4%; in the test on Mus musculus [1], 75%; in the test with Mus musculus [10] it was 68.5%; in the test with Mus musculus [11], 41.5%; in the test on Mus musculus [12], 73%; in the test with Mus musculus [13], 49.6%. Moreover, the Reduction in the test with Mus musculus [14] was found to be 52.4%; with Mus musculus [2], 12.75%; with Mus musculus [15], 65.75%; in the test on Mus musculus [16], 40.25%; in the test with Mus musculus [4], 63.6%; with Mus musculus [5], 66.4%. Moreover, the Reduction in the test with Mus musculus [17] is reported as 69.25%; in the test with Mus musculus [18], 59%.
For the compound `O=C1[N-]C(=O)/C(=C/c2ccc(OC[C@@H]3CCCN3c3ccccn3)cc2)S1.[Na+]`, the results for the Reduction with Mus musculus [4] and in the test on Mus musculus [5] were 56.5% and 56%, respectively.
Regarding `O=C1[N-]C(=O)C(Cc2ccc(OCC3CN(c4ccccn4)CCO3)cc2)S1.[Na+]` (stereo not drawn), the Reduction in the test on Mus musculus [9] turned out to be 39%; with Mus musculus [1], 39.25%; in the test on Mus musculus [13], 66%; in the test on Mus musculus [14], 30%; in the test on Mus musculus [2], 34.67%; in the test on Mus musculus [16], 35.6%. Moreover, the results for the Reduction in the test with Mus musculus [4], in the test on Mus musculus [5] and with Mus musculus [17] were 63.5%, 56.75% and 39.8%, respectively.
In the case of `CN(CCOc1ccc(/C=C2\SC(=O)NC2=O)cc1)c1ccccn1`, the Reduction in the test with Mus musculus [7] was found to be 55.5%; in the test with Mus musculus [8], 35%.
As for `Cc1cc(N2CCC[C@H]2COc2ccc(CC3SC(=O)NC3=O)cc2)nc2ccccc12.Cl` (stereo partly drawn), the Reduction worked out at 25.25% in the test on Mus musculus [4] and 42% in the test on Mus musculus [5].
`O=C1NC(=O)/C(=C/c2ccc(OCCN3CCN(c4ccccn4)CC3)cc2)S1`: the Reduction in the test with Mus musculus [7] was 35.75%; in the test on Mus musculus [8], 69.75%.
For `O=C1[N-]C(=O)C(Cc2ccc(OC[C@@H]3CCCN3c3ccc4ccccc4n3)cc2)S1.[Na+]` (stereo partly drawn), the Reduction was 61.5% in the test with Mus musculus [4] and 24.75% in the test on Mus musculus [5].
In turn, `Cc1cc(N2CCC[C@H]2COc2ccc(CC3SC(=O)NC3=O)cc2)nc2ccccc12.O=C(O)/C=C\C(=O)O` (stereo partly drawn) showed a Reduction in the test with Mus musculus [5] of 53%.
Take `CN(CCOc1ccc(CC2SC(=O)NC2=O)cc1)c1ccccn1` (stereo in doubt; form 1) [ROSIGLITAZONE]: the Reduction in the test with Mus musculus [9] is 35.25%; in the test with Mus musculus [1] it was 47%; in the test with Mus musculus [13], 47.25%; in the test on Mus musculus [2], 41.6%; with Mus musculus [4] (30 mg/kg) it was 64.6%; with Mus musculus [5], 41%.
As to `O=C1NC(=O)/C(=C/c2ccc(OCC3CN(c4ccccn4)CCO3)cc2)S1` (stereo not drawn) [listing 1 of 2 here], the Reduction in the test on Mus musculus [7] was 55.25%; in the test with Mus musculus [8], 52.5%.
As to `O=C1NC(=O)/C(=C/c2ccc(OC[C@@H]3CCCN3c3ccc4ccccc4n3)cc2)S1`, the Reduction result in the test with Mus musculus [19] was “Not significant”; in the test with Mus musculus [7], 63.75%.
In the case of `Cc1cc(N2CCC[C@H]2COc2ccc(CC3SC(=O)[N-]C3=O)cc2)nc2ccccc12.[Na+]` (stereo partly drawn), the Reduction with Mus musculus [4] turned out to be 30.25%; with Mus musculus [5], 58.5%.
In the test on Mus musculus [4], `O=C1NC(=O)C(Cc2ccc(OCC3CN(c4ccccn4)CCO3)cc2)S1` (stereo not drawn) [listing 1 of 2 here] showed a Reduction of 57.5%.
In the test on Mus musculus [4], `Cl.O=C1NC(=O)C(Cc2ccc(OC[C@@H]3CCCN3c3ccc4ccccc4n3)cc2)S1` (stereo partly drawn) had a Reduction of 15.75%.
On to `O=C1NC(=O)C(Cc2ccc(OC[C@@H]3CCCN3c3ccccn3)cc2)S1` (stereo partly drawn), for which the Reduction with Mus musculus [4] came out at 52.25%; in the test with Mus musculus [5] it was 65.5%.
For `O=C1NC(=O)/C(=C/c2ccc(OCC3CCN(c4ccccn4)CC3)cc2)S1`, the Reduction entry was “Not significant” with Mus musculus [20] and 27.33% with Mus musculus [8].
Consider `O=C1NC(=O)/C(=C/c2ccc(OC3CCN(c4ccccn4)CC3)cc2)S1`, for which the figures for the Reduction with Mus musculus [7] and in the test on Mus musculus [8] were 38% and 40.25%, respectively.
As for `O=C1NC(=O)C(Cc2ccc(OCC3CN(c4ccccn4)CCO3)cc2)S1` (stereo not drawn) [listing 2 of 2 here], the Reduction entry in the test on Mus musculus [21] was “Not significant”.
For `O=C1NC(=O)C(Cc2ccc(OC[C@@H]3CCCN3c3ccc4ccccc4n3)cc2)S1` (stereo partly drawn) [listing 1 of 2 here], the Reduction result in the test with Mus musculus [21] is “Not significant”.
Regarding `Cl.O=C1NC(=O)C(Cc2ccc(OC[C@@H]3CCCN3c3ccccn3)cc2)S1` (stereo partly drawn), the Reduction in the test with Mus musculus [4] and in the test on Mus musculus [5] was 50.5% each time.
Take `Cl.O=C1NC(=O)/C(=C/c2ccc(OCC3CN(c4ccccn4)CCO3)cc2)S1` (stereo not drawn): the Reduction in the test on Mus musculus [4] was 35.5%.
As to `O=C1NC(=O)/C(=C/c2ccc(OCC3CN(c4ccccn4)CCO3)cc2)S1` (stereo not drawn) [listing 2 of 2 here], in the test with Mus musculus [21], the Reduction entry is “Not significant”.
Consider `O=C1NC(=O)C(Cc2ccc(OC[C@@H]3CCCN3c3ccc4ccccc4n3)cc2)S1` (stereo partly drawn) [listing 2 of 2 here], for which the Reduction in the test with Mus musculus [4] amounted to 72.25%; with Mus musculus [5], 49%.
